Reference: ChEMBL document CHEMBL3525925, “In vitro studies on the oxidative metabolism of 20(s)-ginsenoside Rh2 in human, monkey, dog, rat, and mouse liver microsomes, and human liver s9” (Drug Metab Dispos, 2012)

What was measured:
Liver microsome [1] = test: Retention time in human liver microsomes treated with 10 uM 20(S)-ginsenoside Rh2 by MS2 spectra; format: ADME
Outline: (§1)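 Samples: incubation mixed with equal volume methanol, centrifuged at 14,000g for 5 min, dried under nitrogen at 40°C, reconstituted. Separated on Eclipse XDB-C18 (4.6 × 150 mm, 5 μm) at 0.5 ml/min. Gradient: 0.1% formic acid in methanol against 0.1% formic acid in 5 mM ammonium acetate, 70% to 100% organic over 17 min. Ion-trap MSn detection.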

Liver [2] = test: Retention time in human liver S9 fraction treated with 10 uM 20(S)-ginsenoside Rh2 by MS2 spectra; format: ADME, subcellular; outline: as §1
Liver microsome [3] = test: Drug level in human liver microsomes treated with 10 uM 20(S)-ginsenoside Rh2 for 60 mins by MS2 spectra; format: ADME; conditions: 1 h
Outline: (§2)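 Rh2 at 10 μM final (from methanol stock; 0.1% v/v methanol final) in 100 mM potassium phosphate pH 7.4 with 2 mM NADPH, open-to-air tubes at 37°C. 3 min preincubation, then started with liver microsomes or S9 at 1 mg/ml protein. Incubated 60 min, stopped with equal volume ice-cold acetonitrile. Controls lacked NADPH; duplicates. Metabolites detected by LC/ion-trap MSn.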

[4] = Drug level in cynomolgus monkey liver microsomes treated with 10 uM 20(S)-ginsenoside Rh2 for 60 mins by MS2 spectra; format: ADME, Macaca fascicularis; conditions: 1 h; outline: as §2
Liver microsome [5] = test: Drug level in beagle dog liver microsomes treated with 10 uM 20(S)-ginsenoside Rh2 for 60 mins by MS2 spectra; format: ADME, Canis lupus familiaris; conditions: 1 h; outline: as §2
Liver microsome [6] = test: Drug level in Sprague-Dawley rat liver microsomes treated with 10 uM 20(S)-ginsenoside Rh2 for 60 mins by MS2 spectra; format: ADME; conditions: 1 h; outline: as §2
Liver [7] = test: Drug level in CD-1 mouse liver microsomes treated with 10 uM 20(S)-ginsenoside Rh2 for 60 mins by MS2 spectra; format: ADME; conditions: 1 h; outline: as §2
Liver [8] = test: Drug level in human liver S9 fraction treated with 10 uM 20(S)-ginsenoside Rh2 for 60 mins by MS2 spectra; format: ADME, subcellular; conditions: s9, 1 h; outline: as §2
Cytochrome P450 3A4 = Cytochrome P450 3A4 (Homo sapiens, UniProt P08684); test: Drug level in human recombinant CYP3A4 treated with 10 uM 20(S)-ginsenoside Rh2 for 60 mins by MS2 spectra; format: ADME; conditions: recombinant enzyme, 1 h
Cytochrome P450 3A4, sequence (P08684 whole entry): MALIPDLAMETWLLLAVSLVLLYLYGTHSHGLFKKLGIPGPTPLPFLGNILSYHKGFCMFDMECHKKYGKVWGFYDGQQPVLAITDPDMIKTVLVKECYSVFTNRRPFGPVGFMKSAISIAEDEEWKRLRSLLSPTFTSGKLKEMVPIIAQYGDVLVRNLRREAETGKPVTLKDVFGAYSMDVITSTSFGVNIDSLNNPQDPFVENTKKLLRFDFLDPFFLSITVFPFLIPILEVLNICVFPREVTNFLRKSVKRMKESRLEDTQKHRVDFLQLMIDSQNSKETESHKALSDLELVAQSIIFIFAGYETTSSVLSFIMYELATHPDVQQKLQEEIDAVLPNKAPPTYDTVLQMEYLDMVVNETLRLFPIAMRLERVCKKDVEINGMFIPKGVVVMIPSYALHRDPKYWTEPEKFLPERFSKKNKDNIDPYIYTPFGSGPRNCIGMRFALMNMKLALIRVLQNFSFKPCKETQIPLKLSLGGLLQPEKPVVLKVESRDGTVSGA
Outline: (§3)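 Recombinant human P450 (50 nM) with 10 μM Rh2 under the microsomal conditions: 100 mM potassium phosphate pH 7.4, 2 mM NADPH, 37°C for 60 min. Stopped with equal volume ice-cold acetonitrile. Run in duplicate; products analysed by LC/ion-trap MSn.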

Cytochrome P450 3A5 = Cytochrome P450 3A5 (Homo sapiens, UniProt P20815); test: Drug level in human recombinant CYP3A5 treated with 10 uM 20(S)-ginsenoside Rh2 for 60 mins by MS2 spectra; format: ADME; conditions: recombinant enzyme, 1 h; outline: as §3
Cytochrome P450 3A5, sequence (P20815 whole entry): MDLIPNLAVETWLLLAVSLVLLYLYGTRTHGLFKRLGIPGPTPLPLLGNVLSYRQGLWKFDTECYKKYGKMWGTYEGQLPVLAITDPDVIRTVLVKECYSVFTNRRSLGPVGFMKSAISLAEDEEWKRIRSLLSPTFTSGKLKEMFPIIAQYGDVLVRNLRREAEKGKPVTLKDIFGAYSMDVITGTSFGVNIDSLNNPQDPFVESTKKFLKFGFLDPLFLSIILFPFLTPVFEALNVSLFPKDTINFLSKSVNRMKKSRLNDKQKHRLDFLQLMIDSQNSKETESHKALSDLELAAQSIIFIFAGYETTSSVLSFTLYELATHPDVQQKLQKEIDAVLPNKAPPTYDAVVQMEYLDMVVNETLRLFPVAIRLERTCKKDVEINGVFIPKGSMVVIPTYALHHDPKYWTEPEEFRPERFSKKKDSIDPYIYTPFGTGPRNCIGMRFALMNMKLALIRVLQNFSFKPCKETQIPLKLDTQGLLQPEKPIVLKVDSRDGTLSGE

Liver cytosol [9] = test: Drug metabolism in human liver cytosol assessed as 26-carboxy,20(S)-Ginsenoside Rh2 formation at 10 uM by LC/MS analysis in presence of 50 uM 4-methylpyrazole alcohol dehydrogenase inhibitor; format: ADME
Outline: (§4)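 Pooled human liver cytosol (1 mg/ml) with 2 mM NAD+ and inhibitor in 100 mM potassium phosphate pH 7.4; inhibitors given from DMSO, 0.1% v/v final. After 15 min preincubation at 37°C, started with 10 μM M1-1 or 26-aldehyde-Rh2. Run 60 min, stopped with ice-cold acetonitrile. Duplicates, uninhibited controls; M2-3 acid measured by LC/MSn.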

Liver cytosol [10] = test: Drug metabolism in human liver cytosol assessed as 26-carboxy,20(S)-Ginsenoside Rh2 formation at 10 uM by LC/MS analysis in presence of 100 uM raloxifene aldehyde oxidase inhibitor; format: ADME; conditions: in the assay text read “100 nM raloxifene” for “100 uM raloxifene”; outline: as §4
Liver cytosol [11] = test: Drug metabolism in human liver cytosol assessed as 26-carboxy,20(S)-Ginsenoside Rh2 formation at 10 uM by LC/MS analysis in presence of 50 uM disulfiram aldehyde dehydrogenase inhibitor; format: ADME; outline: as §4
[12] = Retention time in cynomolgus monkey liver microsomes treated with 10 uM 20(S)-ginsenoside Rh2 by MS2 spectra; format: ADME, Macaca fascicularis; outline: as §1

Retention_time (Liver microsome [1]) [min]	Retention_time (Liver [2]) [min]	Drug metabolism (Liver microsome [3])	Drug metabolism [4]	Drug metabolism (Liver microsome [5])	Drug metabolism (Liver microsome [6])	Drug metabolism (Liver [7])	Drug metabolism (Liver [8])	Drug metabolism (Cytochrome P450 3A4)	Drug metabolism (Cytochrome P450 3A5)	Drug metabolism (Liver cytosol [9])	Drug metabolism (Liver cytosol [10])	Drug metabolism (Liver cytosol [11])	Retention_time [12] [min]	Compound
16.7	16.7	metabolite_detected	metabolite_detected	metabolite_detected	metabolite_detected	metabolite_detected	metabolite_detected	metabolite_detected	metabolite_detected	metabolite_not_detected	metabolite_not_detected	metabolite_not_detected	–	C/C(=C\CC[C@](C)(O)[C@H]1CC[C@]2(C)[C@@H]1[C@H](O)C[C@@H]1[C@@]3(C)CC[C@H](O[C@@H]4O[C@H](CO)[C@@H](O)[C@H](O)[C@H]4O)C(C)(C)[C@@H]3CC[C@]12C)CO
–	–	metabolite_not_detected	metabolite_detected	metabolite_not_detected	metabolite_not_detected	metabolite_not_detected	metabolite_not_detected	metabolite_not_detected	metabolite_not_detected	–	–	–	10.6	CC(C)(O)C(CC[C@](C)(O)[C@H]1CC[C@]2(C)[C@@H]1[C@H](O)C[C@@H]1[C@@]3(C)CC[C@H](O[C@@H]4O[C@H](CO)[C@@H](O)[C@H](O)[C@H]4O)C(C)(C)[C@@H]3CC[C@]12C)SC[C@H](NC(=O)CC[C@H](N)C(=O)O)C(=O)NCC(=O)O (some centres not stated)
